Source: ChEMBL document CHEMBL1139420, “Antibacterial profile against drug-resistant Staphylococcus epidermidis clinical strain and structure-activity relationship studies of 1H-pyrazolo[3,4-b]pyridine and thieno[2,3-b]pyridine derivatives” (Bioorg Med Chem, 2008)
Values after ≈ are worked out from the molar mass of the structure shown. Active and inactive are the calls of the source. The rule behind the calls is not given here.

How the values were obtained:
Serratia marcescens = experiment: Antibacterial activity against drug-resistant Serratia marcescens clinical isolate assessed as inhibition zone diameter after 24 hrs by antibacterial susceptibility test; format: functional, organism-based
Proteus mirabilis = experiment: Antibacterial activity against drug-resistant Proteus mirabilis clinical isolate assessed as inhibition zone diameter after 24 hrs by antibacterial susceptibility test; format: functional, organism-based
Pseudomonas aeruginosa = experiment: Antibacterial activity against drug-resistant Pseudomonas aeruginosa clinical isolate assessed as inhibition zone diameter after 24 hrs by antibacterial susceptibility test; format: functional, organism-based
Enterobacter cloacae = experiment: Antibacterial activity against drug-resistant Enterobacter cloacae clinical isolate assessed as inhibition zone diameter after 24 hrs by antibacterial susceptibility test; format: functional, organism-based
[1] = tested on: Acinetobacter calcoaceticus; experiment: Antibacterial activity against drug-resistant Acinetobacter calcoaceticus clinical isolate assessed as inhibition zone diameter after 24 hrs by antibacterial susceptibility test; format: functional, organism-based
Klebsiella pneumoniae = experiment: Antibacterial activity against drug-resistant Klebsiella pneumoniae clinical isolate assessed as inhibition zone diameter after 24 hrs by antibacterial susceptibility test; format: functional, organism-based
Enterococcus faecalis = experiment: Antibacterial activity against drug-resistant Enterococcus faecalis clinical isolate assessed as inhibition zone diameter after 24 hrs by antibacterial susceptibility test; format: functional, organism-based
[2] = tested on: Staphylococcus epidermidis; experiment: Antibacterial activity against drug-resistant Staphylococcus epidermidis clinical isolate assessed as inhibition zone diameter after 24 hrs by antibacterial susceptibility test; format: functional
[3] = Cytotoxicity against human PBMC assessed as cell viability at 700 uM after 3 to 5 days by XTT method; format: cell-based; settings: PBMC (peripheral blood mononuclear cells), read-out: Activity
Summary of the method: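 Human PBMCs from healthy donors isolated by density gradient from buffy coats, kept in RPMI 1640 with 10% heat-inactivated FBS, penicillin, streptomycin, 2 mM glutamine, 10 mM Hepes; stimulated 2–3 days with 5 µg/mL PHA, then kept with 5 U/mL IL-2. Compound at 700 µM, 5% CO2, 37 °C; XTT added, OD 450 nm after 2 h; duplicate, at least three times.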

Escherichia coli = experiment: Antibacterial activity against drug-resistant Escherichia coli clinical isolate assessed as inhibition zone diameter after 24 hrs by antibacterial susceptibility test; format: functional, organism-based
[4] = tested on: Staphylococcus epidermidis; experiment: Antibacterial activity against drug-resistant Staphylococcus epidermidis clinical isolate after 24 hrs by macro-dilution broth method; format: functional

| Compound | Activity (Serratia marcescens) | Activity (Proteus mirabilis) | Activity (Pseudomonas aeruginosa) | Activity (Enterobacter cloacae) | Activity [1] | Activity (Klebsiella pneumoniae) | Activity (Enterococcus faecalis) | inhibition zone (IZ) [2] [mm] | viability at 700 µM [3] [%] | Activity (Escherichia coli) | MIC [4] [µg/mL] |
| --- | --- | --- | --- | --- | --- | --- | --- | --- | --- | --- | --- |
| O=C(O)c1cnc2sccc2c1Nc1ccccc1 | inactive | inactive | inactive | inactive | inactive | inactive | inactive | 0 | 100 | inactive | – |
| O=C(O)c1cnc2sccc2c1Nc1ccc(Br)cc1 | inactive | inactive | inactive | inactive | inactive | inactive | inactive | 0 | 100 | inactive | – |
| O=C(O)c1cnc2sccc2c1Nc1cccc(Br)c1 | inactive | inactive | inactive | inactive | inactive | inactive | inactive | 0 | 100 | inactive | – |
| O=C(O)c1cnc2sccc2c1Nc1cccc([N+](=O)[O-])c1 | inactive | inactive | inactive | inactive | inactive | inactive | inactive | 0 | 100 | inactive | – |
| O=C(O)c1cnc2sccc2c1Nc1cccc(F)c1 | inactive | inactive | inactive | inactive | inactive | inactive | inactive | 0 | 100 | inactive | – |
| Cc1ccc(Nc2c(C(=O)O)cnc3c2cnn3-c2ccccc2)cc1 | inactive | inactive | inactive | inactive | inactive | inactive | inactive | 0 | 100 | inactive | – |
| COc1ccc(Nc2c(C(=O)O)cnc3c2cnn3-c2ccccc2)cc1 | inactive | inactive | inactive | inactive | inactive | inactive | inactive | 0 | 100 | inactive | – |
| CN[C@H](CC(C)C)C(=O)N[C@H]1C(=O)N[C@@H](CC(N)=O)C(=O)N[C@H]2C(=O)N[C@H]3C(=O)N[C@H](C(=O)N[C@H](C(=O)O)c4cc(O)cc(O)c4-c4cc3ccc4O)[C@H](O)c3ccc(c(Cl)c3)Oc3cc2cc(c3O[C@@H]2O[C@H](CO)[C@@H](O)[C@H](O)[C@H]2O[C@H]2C[C@](C)(N)[C@H](O)[C@H](C)O2)Oc2ccc(cc2Cl)[C@H]1O [VANCOMYCIN] | – | – | – | – | – | – | – | 15 | – | – | – |
| O=C(O)c1cnc2sccc2c1Nc1ccc(Cl)cc1 | inactive | inactive | inactive | inactive | inactive | inactive | inactive | 0 | 100 | inactive | – |
| O=C(O)c1cnc2sccc2c1Nc1ccc([N+](=O)[O-])cc1 | inactive | inactive | inactive | inactive | inactive | inactive | inactive | 0 | 100 | inactive | – |
| COc1ccc(Nc2c(C(=O)O)cnc3sccc23)cc1 | inactive | inactive | inactive | inactive | inactive | inactive | inactive | 0 | 100 | inactive | – |
| O=C(O)c1cnc2c(cnn2-c2ccccc2)c1Nc1ccc(Br)cc1 | inactive | inactive | inactive | inactive | inactive | inactive | inactive | 10 | 92 | inactive | – |
| O=C(O)c1cnc2c(cnn2-c2ccccc2)c1Nc1cccc(Cl)c1 | inactive | inactive | inactive | inactive | inactive | inactive | inactive | 17 | 100 | inactive | 16 (≈ 43.9 µM) |
| Cc1cccc(Nc2c(C(=O)O)cnc3c2cnn3-c2ccccc2)c1 | inactive | inactive | inactive | inactive | inactive | inactive | inactive | 16 | 100 | inactive | 64 (≈ 186 µM) |
| O=C(O)c1cnc2c(cnn2-c2ccccc2)c1Nc1cccc([N+](=O)[O-])c1 | inactive | inactive | inactive | inactive | inactive | inactive | inactive | 12 | 100 | inactive | – |
| Cc1cccc(Nc2c(C(=O)O)cnc3sccc23)c1 | inactive | inactive | inactive | inactive | inactive | inactive | inactive | 0 | 100 | inactive | – |
| Cc1ccc(Nc2c(C(=O)O)cnc3sccc23)cc1 | inactive | inactive | inactive | inactive | inactive | inactive | inactive | 0 | 100 | inactive | – |
| COc1cccc(Nc2c(C(=O)O)cnc3sccc23)c1 | inactive | inactive | inactive | inactive | inactive | inactive | inactive | 0 | 100 | inactive | – |
| O=C(O)c1cnc2sccc2c1Nc1ccc(F)cc1 | inactive | inactive | inactive | inactive | inactive | inactive | inactive | 0 | 100 | inactive | – |
| O=C(O)c1cnc2c(cnn2-c2ccccc2)c1Nc1ccccc1 | inactive | inactive | inactive | inactive | inactive | inactive | inactive | 0 | 91 | inactive | – |
| O=C(O)c1cnc2c(cnn2-c2ccccc2)c1Nc1ccc(Cl)cc1 | inactive | inactive | inactive | inactive | inactive | inactive | inactive | 0 | 100 | inactive | – |
| O=C(O)c1cnc2c(cnn2-c2ccccc2)c1Nc1ccc([N+](=O)[O-])cc1 | inactive | inactive | inactive | inactive | inactive | inactive | inactive | 0 | 88 | inactive | – |
| O=C(O)c1cnc2sccc2c1Nc1cccc(Cl)c1 | inactive | inactive | inactive | inactive | inactive | inactive | inactive | 0 | 100 | inactive | – |
